Data reported in ChEMBL document CHEMBL1212938, “Inhibition of mycobacterial replication by pyrimidines possessing various C-5 functionalities and related 2'-deoxynucleoside analogues using in vitro and in vivo models” (J Med Chem, 2010).
Converted amounts (≈) assume the structure as drawn.

Columns and labels:
[1] = system: Mycobacterium tuberculosis; test: Antitubercular activity against Mycobacterium bovis BCG at 100 ug/ml after 6 days by microplate alamar blue assay; assay type: functional; conditions: variant bovis BCG, 144 h
Procedure, shortened: (§1)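 MABA run in 7H9GC medium, with drug diluted from DMSO stocks made at 100× the highest final concentration. Final levels were 100, 50, 10, 5, 2.5 and 1 μg/mL in triplicate, and the experiment was done three times. Inoculum was 2.5 × 10⁵ CFU/mL final. Alamar Blue plus Tween-80 was added once bacteria-only control wells turned pink, from day 6 on, and plates were read visually and by fluorescence after 24 h. Visual MIC is the lowest concentration preventing the blue-to-pink change. Mean percent inhibition was taken relative to bacteria-only and medium-only wells.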

[2] = system: Mycobacterium tuberculosis; test: Antitubercular activity against Mycobacterium bovis BCG at 10 ug/ml after 6 days by microplate alamar blue assay; assay type: functional; conditions: variant bovis BCG, 144 h; procedure, shortened: as §1
[3] = system: Mycobacterium tuberculosis; test: Antitubercular activity against Mycobacterium bovis BCG at 50 ug/ml after 6 days by microplate alamar blue assay; assay type: functional; conditions: variant bovis BCG, 144 h; procedure, shortened: as §1
[4] = system: Mycobacterium tuberculosis; test: Antitubercular activity against Mycobacterium bovis BCG after 6 days by microplate alamar blue assay; assay type: functional; conditions: variant bovis BCG, 144 h; procedure, shortened: as §1
[5] = system: Mycobacterium tuberculosis; test: Antitubercular activity against Mycobacterium bovis BCG at 1 to 5 ug/ml after 6 days by microplate alamar blue assay; assay type: functional, variant bovis BCG; procedure, shortened: as §1
[6] = system: Mycobacterium tuberculosis; test: Antitubercular activity against Mycobacterium bovis BCG at 5 ug/ml after 6 days by microplate alamar blue assay; assay type: functional; conditions: variant bovis BCG, 144 h; procedure, shortened: as §1
[7] = system: Mycobacterium tuberculosis; test: Antitubercular activity against Mycobacterium bovis BCG at 0.5 to 1 ug/ml after 6 days by microplate alamar blue assay; assay type: functional, variant bovis BCG; procedure, shortened: as §1
[8] = system: Mycobacterium tuberculosis; test: Antitubercular activity against Mycobacterium bovis BCG at 1 ug/ml after 6 days by microplate alamar blue assay; assay type: functional; conditions: variant bovis BCG, 144 h; procedure, shortened: as §1

Structure (SMILES) | inhibition at 100 µg/mL [1] | inhibition at 10 µg/mL [2] | inhibition at 50 µg/mL [3] | MIC50 [4] | inhibition (INH) [5] | inhibition at 5 µg/mL [6] | inhibition (INH) [7] | inhibition at 1 µg/mL [8]
O=c1[nH]cc(C#Cc2ccccc2)c(=O)[nH]1 | 90% | 40% | 90% | ≥ 10 µg/mL | – | – | – | –
CCCc1ccc(C#Cc2c[nH]c(=O)[nH]c2=O)cc1 | 100% | 70% | 70% | 1 µg/mL (≈ 3.93 µM) | 50% | – | – | –
CCCCCc1ccc(C#Cc2c[nH]c(=O)[nH]c2=O)cc1 | 90% | 60% | 60% | 1 µg/mL (≈ 3.54 µM) | 50% | – | – | –
O=c1[nH]cc(C#Cc2ccccn2)c(=O)[nH]1 | 90% | 75% | 75% | < 5 µg/mL | – | 60% | – | –
C(C#Cc1ccccn1)#Cc1ccccn1 | 100% | 100% | 100% | < 0.5 µg/mL | – | – | 80% | –
CCCc1cc2c[nH]c(=O)nc2o1 | 90% | 50% | 50% | 10 µg/mL (≈ 56.1 µM) | – | – | – | –
CCCCCc1cc2c[nH]c(=O)nc2o1 | – | – | – | 100 µg/mL (≈ 485 µM) | – | – | – | –
O=c1[nH]c(=O)n([C@H]2C[C@H](O)[C@@H](CO)O2)cc1C#Cc1ccccn1 | 50% | 80% | 90% | 1 µg/mL (≈ 3.04 µM) | 50% | – | – | –
Nc1nc(=O)n([C@H]2C[C@H](O)[C@@H](CO)O2)cc1C#Cc1ccccn1 | 90% | 80% | 90% | 1 µg/mL (≈ 3.05 µM) | 50% | – | – | –
N[C@@H]1CONC1=O [CYCLOSERINE] | – | 71% | – | 5 µg/mL (≈ 49 µM) | – | 50% | – | –
NNC(=O)c1ccncc1 [ISONIAZID] | – | – | – | < 1 µg/mL | – | – | – | 100%
CO[C@H]1/C=C/O[C@@]2(C)Oc3c(C)c(O)c4c(O)c(c(/C=N/N5CCN(C)CC5)c(O)c4c3C2=O)NC(=O)/C(C)=C\C=C\[C@H](C)[C@H](O)[C@@H](C)[C@@H](O)[C@@H](C)[C@H](OC(C)=O)[C@@H]1C [RIFAMPIN] | – | – | – | < 1 µg/mL | – | – | – | 100%
